Measured values published in ChEMBL document CHEMBL3272346, “Vinyl ethers of choline and congeners” (1976).
Calls of active or inactive are those of the source. No cut-off for these calls is given here.

How the values were obtained:
Canis familiaris [1] = test: Increase in blood pressure in atropine sulfate-pretreated anesthetized dog at 0.3 to 0.6 mg/kg relative to acetylcholine; type: functional, Canis lupus familiaris; details: dose mg/kg 0.3-0.6
Method in brief: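 Dogs were pretreated with atropine sulfate (0.5 mg/kg) and given compounds or acetylcholine at 0.3 and 0.6 mg/kg, rapidly into the right femoral vein in randomized order. Pressor responses were recorded from the left femoral artery by transducer. Relative potencies with 95% confidence intervals were calculated by Finney's method on molar cation amounts.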

Canis familiaris [2] = test: Increase in blood pressure in hexamethonium bromide-pretreated anesthetized dog at 0.3 to 0.6 mg/kg; type: functional, organism-based; details: Canis lupus familiaris
Method in brief: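 In atropine sulfate-pretreated (0.5 mg/kg) anesthetized dogs, compounds were given intravenously at 0.3 and 0.6 mg/kg. Femoral arterial pressor responses were measured after pretreatment with hexamethonium bromide, 10 mg/kg, given intravenously.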

Cavia porcellus [3] = species on record: Cavia porcellus; test: […] at muscarinic acetylcholine receptor in guinea pig ileum assessed as muscle contraction in presence of 0.2 mg/l atropine sulfate; type: tissue-based
Method in brief: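 Contractions of a guinea pig ileum segment (animals 300-600 g, tissue taken just before the ileocecal valve) were evoked by added drug. Atropine sulfate was present at 0.2 mg/l to test antagonism of the responses.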

Canis familiaris [4] = test: Decrease in blood pressure in dog at 1 to 4 ug/kg relative to acetylcholine
Cavia porcellus [5] = species on record: Cavia porcellus; test: Agonist activity at muscarinic acetylcholine receptor in guinea pig ileum assessed as muscle contraction at 2.5 to 10 ng/ml relative to acetylcholine
Canis familiaris [6] = test: Increase in blood pressure in dog at 0.2 mg/kg; type: functional, organism-based; parameters: dose 0.2 mg/kg; details: Canis lupus familiaris
Method in brief: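 Dogs anesthetized with barbital sodium (250 mg/kg) and pretreated with atropine sulfate (0.5 mg/kg). Agents given rapidly into the right femoral vein in randomized order. Left femoral arterial pressure recorded by transducer. Pressor responses were also tested after intravenous hexamethonium bromide pretreatment (10 mg/kg). Potency is relative to acetylcholine, computed on molar cation amounts by Finney's method with 95% confidence intervals.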

Canis familiaris [7] = test: Increase in blood pressure in atropine sulfate-pretreated anesthetized dog at 2 mg/kg; type: functional, organism-based; parameters: dose 2 mg/kg; details: Canis lupus familiaris

For `CCOCC[N+](C)(C)C.[I-]`, the “fold change (FC)” value (Canis familiaris [1]) was 0.9, the Activity (Canis familiaris [2]) was “inactive” and the Activity (Cavia porcellus [3]) was “inactive”. For the same compound, the “fold change (FC)” value (Canis familiaris [4]) was 1.03 and the fold change (FC) (Cavia porcellus [5]) was 0.15.

`C=COCC[N+](C)(C)C.[I-]` was tested, and the “fold change (FC)” value (Canis familiaris [1]) was 1.93, the Activity (Canis familiaris [2]) was “inactive” and the Activity (Cavia porcellus [3]) was “inactive”. For the same compound, the “fold change (FC)” value (Canis familiaris [4]) was 1.13 and the fold change (FC) (Cavia porcellus [5]) was 0.09.

For `CN1C2CCC1CC(OC(=O)C(CO)c1ccccc1)C2` (centres undefined), the Activity (Canis familiaris [6]) was “Active”.

`C=COCC(C)[N+](C)(C)C.[I-]` (racemic) was tested, and the “fold change (FC)” value (Canis familiaris [1]) was 3.74, the Activity (Canis familiaris [2]) was “inactive” and the Activity (Cavia porcellus [3]) was “inactive”. The “fold change (FC)” value (Canis familiaris [4]) was 0.06 and the fold change (FC) (Cavia porcellus [5]) was 0.001.

In the case of `C=COC(C)C[N+](C)(C)C.[I-]` (racemic), the Activity (Canis familiaris [7]) is reported as “inactive”, the Activity (Cavia porcellus [3]) is reported as “inactive” and the “fold change (FC)” value (Canis familiaris [4]) is reported as 0.74. For the same compound, the fold change (FC) (Cavia porcellus [5]) was 0.02.

In the case of `CCOCC(C)[N+](C)(C)C.[I-]` (racemic), the “fold change (FC)” value (Canis familiaris [1]) is reported as 1.13, the Activity (Canis familiaris [2]) is reported as “inactive” and the Activity (Cavia porcellus [3]) is reported as “inactive”. The “fold change (FC)” value (Canis familiaris [4]) was 0.08 and the fold change (FC) (Cavia porcellus [5]) was 0.003.

With `CCOC(C)C[N+](C)(C)C.[I-]` (racemic) the Activity (Canis familiaris [7]) was “inactive”, the Activity (Cavia porcellus [3]) was “inactive” and the “fold change (FC)” value (Canis familiaris [4]) was 0.64. The fold change (FC) (Cavia porcellus [5]) was 0.03.
